What is called pIC50 is the negative decadic logarithm of the IC50, by convention in mol/L.

Molecules are shown by their SMILES. pIC50: −log10 of the molar value. Values after ≈ are worked out from the molar mass of the structure shown.

The results in this text go back to ChEMBL document CHEMBL3098028, “Synthesis and in vitro and in vivo pharmacological evaluation of new 4-aminoquinoline-based compounds” (ACS Med Chem Lett, 2013).

For one data set, the target named is Cytochrome P450 2E1 (Homo sapiens, UniProt P05181). As to the kind of experiment: Inhibition of CYP2E1 in human liver microsomes assessed as chlorzoxazone 6-hydroxylation after 20 mins by LC-MS/MS analysis. Format: ADME. A general note: Liver microsomes are a subcellular fraction often used to study metabolism.
A further data set has as its system CHO. As to the kind of experiment: Cytotoxicity against CHO cells. Format: cell-based. To be noted: Cricetulus griseus.
The test system of data set [1] is Plasmodium falciparum. The data set can be described thus: Resistance index, ratio of IC50 for chloroquine-resistant Plasmodium falciparum K1 to IC50 for chloroquine-sensitive Plasmodium falciparum 3D7. Format: functional.
In a further data set the target is Cytochrome P450 2D6 (Homo sapiens, UniProt P10635). As to the kind of experiment: Inhibition of CYP2D6 in human liver microsomes assessed as bufuralol 1'-hydroxylation after 20 mins by LC-MS/MS analysis. Type of data set: ADME.
For data set [2], the system named is Plasmodium falciparum. As to the kind of experiment: Antiplasmodial activity against chloroquine-sensitive Plasmodium falciparum 3D7 after 24 hrs by [3H]hypoxanthine incorporation assay. Format: functional, organism-based. An outline of the steps: (§1)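 Antiplasmodial testing was done at the Swiss Tropical and Public Health Institute. Chloroquine, the reference drug, was tested as its diphosphate salt.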

A short description of data set [3]: Kinetic solubility of the compound in phosphate buffered saline at pH 7.4 after 2 hrs by HPLC analysis. Type of data set: physicochemical. As to conditions: read-out: Kinetic_solubility.
For a further data set, the target named is Cytochrome P450 2C9 (Homo sapiens, UniProt P11712). As to the kind of experiment: Inhibition of CYP2C9 in human liver microsomes assessed as diclofenac 4'-hydroxylation after 20 mins by LC-MS/MS analysis. Format: ADME.
Another data set has as its target T1, Cytochrome P450 1A2 (Homo sapiens, UniProt P05177).
T1 sequence (P05177 whole entry): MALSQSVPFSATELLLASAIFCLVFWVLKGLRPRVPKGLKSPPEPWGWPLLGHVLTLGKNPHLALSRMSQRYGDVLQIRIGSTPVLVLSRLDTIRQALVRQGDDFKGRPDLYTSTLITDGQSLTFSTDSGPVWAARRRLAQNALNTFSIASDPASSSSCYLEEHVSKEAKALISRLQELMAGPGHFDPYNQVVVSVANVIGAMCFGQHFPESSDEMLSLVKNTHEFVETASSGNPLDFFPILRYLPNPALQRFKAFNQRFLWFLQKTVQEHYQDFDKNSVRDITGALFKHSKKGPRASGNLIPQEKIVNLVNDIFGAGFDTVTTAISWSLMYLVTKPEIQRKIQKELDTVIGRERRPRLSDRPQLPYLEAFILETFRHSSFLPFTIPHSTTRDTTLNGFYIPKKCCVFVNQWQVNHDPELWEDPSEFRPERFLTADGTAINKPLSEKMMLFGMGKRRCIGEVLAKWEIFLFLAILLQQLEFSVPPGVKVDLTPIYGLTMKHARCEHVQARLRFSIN
The data set can be described thus: Inhibition of CYP1A2 in human liver microsomes assessed as phenacetin O-deethylation after 20 mins by LC-MS/MS analysis. Type of data set: ADME.

A further data set addresses Cytochrome P450 3A4 (Homo sapiens, UniProt P08684). As to the kind of experiment: Inhibition of CYP3A4 in human liver microsomes assessed as midazolam 1'-hydroxylation and testosterone 6beta-hydroxylation after 20 mins by LC-MS/MS analysis. Type of data set: ADME.
The next data set addresses T2, Cytochrome P450 2C8 (Homo sapiens, UniProt P10632).
T2 sequence (P10632 whole entry): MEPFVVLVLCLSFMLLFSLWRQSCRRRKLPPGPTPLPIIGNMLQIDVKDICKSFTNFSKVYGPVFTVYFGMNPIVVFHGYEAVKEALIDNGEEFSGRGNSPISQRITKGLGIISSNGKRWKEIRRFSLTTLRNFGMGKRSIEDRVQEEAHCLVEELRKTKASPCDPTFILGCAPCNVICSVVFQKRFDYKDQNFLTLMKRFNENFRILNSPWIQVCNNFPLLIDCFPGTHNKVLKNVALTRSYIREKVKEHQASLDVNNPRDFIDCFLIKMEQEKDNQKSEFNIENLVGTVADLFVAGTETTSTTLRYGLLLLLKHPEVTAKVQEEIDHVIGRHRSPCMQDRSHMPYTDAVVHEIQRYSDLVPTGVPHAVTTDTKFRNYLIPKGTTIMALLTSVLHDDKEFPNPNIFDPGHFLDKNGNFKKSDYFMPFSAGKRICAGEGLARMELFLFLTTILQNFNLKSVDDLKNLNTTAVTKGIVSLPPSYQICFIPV
The data set can be described thus: Inhibition of CYP2C8 in human liver microsomes assessed as paclitaxel 6alpha-hydroxylation after 20 mins by LC-MS/MS analysis. Type of data set: ADME.

The target of a further data set is T3, Cytochrome P450 2B6 (Homo sapiens, UniProt P20813).
T3 sequence (P20813 whole entry): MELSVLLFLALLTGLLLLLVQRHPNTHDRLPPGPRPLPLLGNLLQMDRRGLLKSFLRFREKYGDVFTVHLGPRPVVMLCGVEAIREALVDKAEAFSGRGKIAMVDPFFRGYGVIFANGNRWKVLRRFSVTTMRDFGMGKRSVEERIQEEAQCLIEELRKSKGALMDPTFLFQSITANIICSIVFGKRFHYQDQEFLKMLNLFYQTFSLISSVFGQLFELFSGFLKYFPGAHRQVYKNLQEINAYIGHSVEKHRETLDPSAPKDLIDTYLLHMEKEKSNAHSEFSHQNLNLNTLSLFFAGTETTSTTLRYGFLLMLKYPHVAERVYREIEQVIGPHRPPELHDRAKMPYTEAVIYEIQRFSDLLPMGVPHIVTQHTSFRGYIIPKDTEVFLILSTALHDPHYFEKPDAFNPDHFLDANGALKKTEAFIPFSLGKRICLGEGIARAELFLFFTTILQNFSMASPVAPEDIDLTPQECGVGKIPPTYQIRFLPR
As to the kind of experiment: Inhibition of CYP2B6 in human liver microsomes assessed as bupropion hydroxylation after 20 mins by LC-MS/MS analysis. Type of data set: ADME.

In a further data set the target is Cytochrome P450 2C19 (Homo sapiens, UniProt P33261). The data set can be described thus: Inhibition of CYP2C19 in human liver microsomes assessed as S-mephenytoin 4'-hydroxylation after 20 mins by LC-MS/MS analysis. Format: ADME.
A further data set has as its target T4, Cytochrome P450 2A6 (Homo sapiens, UniProt P11509).
T4 sequence (P11509 whole entry): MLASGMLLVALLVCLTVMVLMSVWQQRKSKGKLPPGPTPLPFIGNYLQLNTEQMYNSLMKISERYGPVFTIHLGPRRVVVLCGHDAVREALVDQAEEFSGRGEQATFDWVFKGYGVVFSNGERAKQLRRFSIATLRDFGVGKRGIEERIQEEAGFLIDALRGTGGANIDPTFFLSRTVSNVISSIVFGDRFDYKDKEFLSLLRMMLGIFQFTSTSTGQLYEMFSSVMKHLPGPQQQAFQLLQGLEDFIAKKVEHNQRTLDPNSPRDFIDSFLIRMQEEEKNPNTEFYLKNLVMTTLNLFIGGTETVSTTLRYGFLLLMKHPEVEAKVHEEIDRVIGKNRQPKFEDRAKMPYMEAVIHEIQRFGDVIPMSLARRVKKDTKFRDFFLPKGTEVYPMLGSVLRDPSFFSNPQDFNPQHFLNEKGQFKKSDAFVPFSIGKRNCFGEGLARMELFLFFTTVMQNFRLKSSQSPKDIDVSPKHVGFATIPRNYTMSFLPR
The data set can be described thus: Inhibition of CYP2A6 in human liver microsomes assessed as coumarin 7-hydroxylation after 20 mins by LC-MS/MS analysis. Type of data set: ADME.

Data set [4] is described as follows: Kinetic solubility of the compound in 0.01 M HCl at pH 2 after 2 hrs by HPLC analysis. As to conditions: read-out: Kinetic_solubility. Format: physicochemical.
Data set [5] concerns Plasmodium falciparum. As to the kind of experiment: Antiplasmodial activity against chloroquine-resistant Plasmodium falciparum K1 after 24 hrs by [3H]hypoxanthine incorporation assay. Type of data set: functional, organism-based. Summed up: as §1
In data set [6] the test system is Plasmodium falciparum. As to the kind of experiment: Antiplasmodial activity against chloroquine-resistant Plasmodium falciparum W2 after 24 hrs by [3H]hypoxanthine incorporation assay. Format: functional, organism-based. An outline of the steps:
as §1

Sequence of Cytochrome P450 2E1 (P05181 whole entry): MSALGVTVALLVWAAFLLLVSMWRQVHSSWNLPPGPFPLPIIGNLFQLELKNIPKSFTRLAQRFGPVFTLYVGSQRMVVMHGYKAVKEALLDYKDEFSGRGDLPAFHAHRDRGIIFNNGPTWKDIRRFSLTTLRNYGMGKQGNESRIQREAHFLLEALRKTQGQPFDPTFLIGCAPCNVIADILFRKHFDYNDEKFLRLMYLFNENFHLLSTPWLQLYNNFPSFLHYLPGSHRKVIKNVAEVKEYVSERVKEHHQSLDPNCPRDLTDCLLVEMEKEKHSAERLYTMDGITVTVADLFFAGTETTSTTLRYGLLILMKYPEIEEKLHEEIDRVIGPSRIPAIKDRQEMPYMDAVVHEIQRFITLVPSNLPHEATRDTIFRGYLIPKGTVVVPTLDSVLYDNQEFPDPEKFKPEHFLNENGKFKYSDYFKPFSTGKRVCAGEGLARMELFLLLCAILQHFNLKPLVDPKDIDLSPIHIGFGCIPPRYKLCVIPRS
Sequence of Cytochrome P450 2D6 (P10635 whole entry): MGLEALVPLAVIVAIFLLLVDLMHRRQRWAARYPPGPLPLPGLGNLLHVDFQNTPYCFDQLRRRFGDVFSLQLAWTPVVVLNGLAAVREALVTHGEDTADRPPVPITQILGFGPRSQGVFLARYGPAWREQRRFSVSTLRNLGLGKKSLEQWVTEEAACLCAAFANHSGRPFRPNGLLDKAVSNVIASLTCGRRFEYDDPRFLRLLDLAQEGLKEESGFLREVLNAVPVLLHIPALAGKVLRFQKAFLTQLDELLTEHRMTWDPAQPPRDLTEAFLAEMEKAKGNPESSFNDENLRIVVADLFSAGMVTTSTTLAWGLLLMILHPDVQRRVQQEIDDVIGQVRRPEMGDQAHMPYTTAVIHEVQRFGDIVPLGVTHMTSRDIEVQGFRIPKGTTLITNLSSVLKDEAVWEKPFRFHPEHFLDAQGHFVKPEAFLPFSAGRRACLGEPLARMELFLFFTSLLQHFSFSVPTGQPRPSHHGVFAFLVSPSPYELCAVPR
Sequence of Cytochrome P450 2C9 (P11712 whole entry): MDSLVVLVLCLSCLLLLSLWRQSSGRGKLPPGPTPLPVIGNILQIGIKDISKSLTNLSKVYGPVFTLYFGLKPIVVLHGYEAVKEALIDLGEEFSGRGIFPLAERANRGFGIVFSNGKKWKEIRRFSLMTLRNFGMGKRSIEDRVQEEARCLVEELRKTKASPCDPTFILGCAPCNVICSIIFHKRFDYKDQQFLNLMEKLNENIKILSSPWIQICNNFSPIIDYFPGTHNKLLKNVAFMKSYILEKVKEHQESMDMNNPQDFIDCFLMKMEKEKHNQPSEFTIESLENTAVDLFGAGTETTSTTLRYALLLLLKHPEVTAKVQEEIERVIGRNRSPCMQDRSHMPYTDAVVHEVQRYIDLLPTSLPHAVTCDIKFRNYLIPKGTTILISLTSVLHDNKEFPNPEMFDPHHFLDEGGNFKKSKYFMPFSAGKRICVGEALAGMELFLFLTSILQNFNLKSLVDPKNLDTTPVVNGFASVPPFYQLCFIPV
Sequence of Cytochrome P450 3A4 (P08684 whole entry): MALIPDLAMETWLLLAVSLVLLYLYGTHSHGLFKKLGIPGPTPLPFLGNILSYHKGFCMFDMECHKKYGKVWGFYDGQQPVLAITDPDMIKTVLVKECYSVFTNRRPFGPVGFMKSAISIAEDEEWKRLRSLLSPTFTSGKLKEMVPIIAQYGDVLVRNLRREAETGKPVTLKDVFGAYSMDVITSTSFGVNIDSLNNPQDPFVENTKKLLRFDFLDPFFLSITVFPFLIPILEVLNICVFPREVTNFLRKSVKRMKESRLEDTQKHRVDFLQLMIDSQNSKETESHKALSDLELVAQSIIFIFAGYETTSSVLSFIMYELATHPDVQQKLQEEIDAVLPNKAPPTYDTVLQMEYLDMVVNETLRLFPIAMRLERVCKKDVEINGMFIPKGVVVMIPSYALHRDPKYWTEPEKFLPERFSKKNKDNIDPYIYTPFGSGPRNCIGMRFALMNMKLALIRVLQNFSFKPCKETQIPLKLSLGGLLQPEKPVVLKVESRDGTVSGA
Sequence of Cytochrome P450 2C19 (P33261 whole entry): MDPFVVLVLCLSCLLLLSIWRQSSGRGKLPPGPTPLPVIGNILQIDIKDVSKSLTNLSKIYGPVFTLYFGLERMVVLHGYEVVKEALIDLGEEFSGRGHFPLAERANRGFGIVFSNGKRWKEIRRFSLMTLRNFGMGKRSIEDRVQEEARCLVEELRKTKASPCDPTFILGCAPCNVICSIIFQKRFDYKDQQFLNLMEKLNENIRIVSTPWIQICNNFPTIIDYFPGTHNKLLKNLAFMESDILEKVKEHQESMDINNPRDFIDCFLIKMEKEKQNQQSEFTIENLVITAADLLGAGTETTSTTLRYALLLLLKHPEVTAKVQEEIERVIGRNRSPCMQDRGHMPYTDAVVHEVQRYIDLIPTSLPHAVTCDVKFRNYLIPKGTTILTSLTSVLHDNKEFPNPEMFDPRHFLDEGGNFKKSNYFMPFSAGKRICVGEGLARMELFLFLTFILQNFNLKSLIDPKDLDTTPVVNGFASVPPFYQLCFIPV

In the case of `Cc1ccc(C(NCCNc2ccnc3cc(Cl)ccc23)c2nnnn2C(C)(C)C)cc1` (stereo unspecified), the pIC50 at Cytochrome P450 2E1 was under 4.70; with CHO, 3.73; at Cytochrome P450 2D6, 5.01; in the data set with Plasmodium falciparum [2] it was 9.00; on Cytochrome P450 2C9 it was 4.99; at Cytochrome P450 1A2, under 4.70. Also, the negative-log IC50 (pIC50) on Cytochrome P450 3A4 is 6.77; on Cytochrome P450 2C8, 5.40; at Cytochrome P450 2B6 it was under 4.70; on Cytochrome P450 2C19 it was under 4.70; on Cytochrome P450 2A6, under 4.70; in the data set on Plasmodium falciparum [5], 8.70. In addition, in the data set on Plasmodium falciparum [6], the negative logarithm of the IC50 (pIC50) was 7.51. Moreover, the “Ratio IC50” value in the data set on Plasmodium falciparum [1] was 2. The solubility kinetic at 2 h in [3] turned out to be 39.6 µM (≈ 17.8 µg/mL); in data set [4], 127 µM (≈ 57.1 µg/mL).
